Test [1] is described as follows: Antagonist activity at muscarinic M1 receptor in New Zealand rabbit vas deferens assessed as effect on electrically-stimulated muscle contraction after 60 mins. The test is classed as functional, Oryctolagus cuniculus.
The target in test [2] is Muscarinic acetylcholine receptor M3 (Cavia porcellus) (UniProt Q8VH26). Kind of test: Antagonist activity at muscarinic M3 receptor in guinea pig ileum assessed as effect on isotonic tension after 60 mins. The format is functional, tissue-based.
For test [3], the target named is T1, Muscarinic receptor 4 (Cavia porcellus) (UniProt Q8VH25).
T1 sequence (whole entry): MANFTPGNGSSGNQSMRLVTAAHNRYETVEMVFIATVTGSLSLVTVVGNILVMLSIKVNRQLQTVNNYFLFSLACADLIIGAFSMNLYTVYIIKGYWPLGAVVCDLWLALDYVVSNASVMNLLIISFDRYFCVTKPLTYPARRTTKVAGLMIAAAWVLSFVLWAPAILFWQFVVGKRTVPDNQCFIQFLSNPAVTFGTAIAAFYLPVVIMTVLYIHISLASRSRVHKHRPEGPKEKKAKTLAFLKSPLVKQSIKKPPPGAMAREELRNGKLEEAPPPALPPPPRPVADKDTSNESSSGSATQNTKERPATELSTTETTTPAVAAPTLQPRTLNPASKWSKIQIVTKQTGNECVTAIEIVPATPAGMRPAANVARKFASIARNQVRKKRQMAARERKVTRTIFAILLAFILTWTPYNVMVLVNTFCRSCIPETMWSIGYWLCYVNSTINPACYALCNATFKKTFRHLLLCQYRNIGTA
Kind of test: Antagonist activity at muscarinic M4 receptor in guinea pig lung strips assessed as effect on isotonic contraction after 60 mins. The format is functional.

Test [4] addresses T2, Muscarinic receptor 2 (Cavia porcellus) (UniProt Q8VH27).
T2 sequence (whole entry): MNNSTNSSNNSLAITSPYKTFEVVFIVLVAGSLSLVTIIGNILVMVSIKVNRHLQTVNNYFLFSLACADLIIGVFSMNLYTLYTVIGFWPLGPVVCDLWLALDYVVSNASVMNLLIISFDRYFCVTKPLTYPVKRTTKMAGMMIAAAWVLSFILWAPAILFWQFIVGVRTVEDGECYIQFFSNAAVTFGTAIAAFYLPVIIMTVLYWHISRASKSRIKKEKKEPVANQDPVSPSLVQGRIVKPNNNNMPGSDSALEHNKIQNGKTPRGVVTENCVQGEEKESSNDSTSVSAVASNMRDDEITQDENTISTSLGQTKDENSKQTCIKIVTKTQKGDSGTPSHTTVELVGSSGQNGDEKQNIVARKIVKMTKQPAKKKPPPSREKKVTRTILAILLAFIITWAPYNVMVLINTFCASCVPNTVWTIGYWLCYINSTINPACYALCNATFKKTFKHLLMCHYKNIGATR
Kind of test: Antagonist activity at muscarinic M2 receptor in guinea pig left atrium assessed as effect on electrically-stimulated inotropic activity after 60 mins. The test is classed as functional, tissue-based. The note with it: Cardiac atrium.

The target of test [5] is T3, Muscarinic acetylcholine receptor M5 (Homo sapiens, UniProt P08912).
T3 sequence (P08912 whole entry): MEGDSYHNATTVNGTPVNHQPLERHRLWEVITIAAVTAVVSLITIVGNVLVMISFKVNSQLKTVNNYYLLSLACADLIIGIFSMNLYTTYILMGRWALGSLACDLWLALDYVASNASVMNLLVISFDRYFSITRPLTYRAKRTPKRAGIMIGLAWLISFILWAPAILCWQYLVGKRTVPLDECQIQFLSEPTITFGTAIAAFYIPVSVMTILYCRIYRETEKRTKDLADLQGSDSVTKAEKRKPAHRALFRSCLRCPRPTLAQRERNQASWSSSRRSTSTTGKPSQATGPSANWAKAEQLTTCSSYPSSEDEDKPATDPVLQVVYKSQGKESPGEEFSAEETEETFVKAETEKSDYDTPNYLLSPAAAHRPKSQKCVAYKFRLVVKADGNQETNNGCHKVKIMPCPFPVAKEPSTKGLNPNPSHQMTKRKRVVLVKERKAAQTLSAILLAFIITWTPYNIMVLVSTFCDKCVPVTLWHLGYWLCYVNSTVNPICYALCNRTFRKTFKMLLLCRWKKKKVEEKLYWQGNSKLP
Kind of test: Displacement of [3H]NMS from human cloned muscarinic M5 receptor expressed in CHO cells by scintillation counting. The test is classed as cell-based. In outline:
(§1)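 Equilibrium radioligand binding in CHO cells expressing the human muscarinic subtype, following the authors' earlier protocol.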

The target in test [6] is T4, Muscarinic acetylcholine receptor M4 (Homo sapiens, UniProt P08173).
T4 sequence (P08173 whole entry): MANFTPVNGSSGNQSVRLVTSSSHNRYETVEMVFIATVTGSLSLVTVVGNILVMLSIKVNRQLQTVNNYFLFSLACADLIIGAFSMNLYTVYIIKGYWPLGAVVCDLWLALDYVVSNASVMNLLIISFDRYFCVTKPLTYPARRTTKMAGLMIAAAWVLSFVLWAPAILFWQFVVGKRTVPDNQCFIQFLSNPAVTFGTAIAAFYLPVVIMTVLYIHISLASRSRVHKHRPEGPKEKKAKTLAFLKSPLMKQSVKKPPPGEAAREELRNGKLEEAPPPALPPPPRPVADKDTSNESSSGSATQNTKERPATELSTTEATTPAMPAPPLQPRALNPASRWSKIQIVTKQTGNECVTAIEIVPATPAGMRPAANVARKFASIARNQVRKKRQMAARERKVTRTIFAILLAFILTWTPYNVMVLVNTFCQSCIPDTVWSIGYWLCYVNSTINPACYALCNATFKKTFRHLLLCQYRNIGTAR
As to the kind of experiment: Displacement of [3H]NMS from human cloned muscarinic M4 receptor expressed in CHO cells by scintillation counting. The test is classed as cell-based. On the technique in general: In a radioligand displacement assay an active substance lowers the binding of a labelled ligand.

Test [7] has as its target T5, Muscarinic acetylcholine receptor M2 (Homo sapiens, UniProt P08172).
T5 sequence (P08172 whole entry): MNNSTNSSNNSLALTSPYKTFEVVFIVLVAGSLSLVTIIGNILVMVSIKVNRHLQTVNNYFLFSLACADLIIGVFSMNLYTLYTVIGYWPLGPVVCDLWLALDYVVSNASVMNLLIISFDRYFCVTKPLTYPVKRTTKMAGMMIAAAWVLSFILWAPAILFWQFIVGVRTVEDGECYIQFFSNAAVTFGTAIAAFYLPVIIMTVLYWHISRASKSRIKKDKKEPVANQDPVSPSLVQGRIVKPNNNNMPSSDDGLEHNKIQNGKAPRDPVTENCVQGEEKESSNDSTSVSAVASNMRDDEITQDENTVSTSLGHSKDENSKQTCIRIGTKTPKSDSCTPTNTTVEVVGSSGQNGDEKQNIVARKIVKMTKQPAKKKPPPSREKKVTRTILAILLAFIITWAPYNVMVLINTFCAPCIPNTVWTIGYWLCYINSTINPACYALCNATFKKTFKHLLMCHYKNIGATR
As to the kind of experiment: Displacement of [3H]NMS from human cloned muscarinic M2 receptor expressed in CHO cells by scintillation counting. The format is cell-based. In outline:
as §1

Test [8] addresses T6, Muscarinic acetylcholine receptor M1 (Homo sapiens, UniProt P11229).
T6 sequence (P11229 whole entry): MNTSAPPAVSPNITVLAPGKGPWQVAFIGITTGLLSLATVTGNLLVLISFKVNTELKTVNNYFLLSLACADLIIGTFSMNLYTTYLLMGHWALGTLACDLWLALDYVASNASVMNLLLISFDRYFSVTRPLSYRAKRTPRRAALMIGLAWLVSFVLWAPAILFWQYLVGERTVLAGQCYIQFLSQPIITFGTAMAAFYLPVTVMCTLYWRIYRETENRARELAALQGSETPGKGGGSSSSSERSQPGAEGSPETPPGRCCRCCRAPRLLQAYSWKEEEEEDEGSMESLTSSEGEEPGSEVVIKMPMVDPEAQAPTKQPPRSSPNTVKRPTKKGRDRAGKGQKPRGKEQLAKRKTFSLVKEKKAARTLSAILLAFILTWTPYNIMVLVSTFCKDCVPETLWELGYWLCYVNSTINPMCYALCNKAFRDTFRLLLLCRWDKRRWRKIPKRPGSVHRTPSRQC
As to the kind of experiment: Displacement of [3H]NMS from human cloned muscarinic M1 receptor expressed in CHO cells by scintillation counting. The format is cell-based.

Test [9] deals with Muscarinic acetylcholine receptor M3 (Homo sapiens, UniProt P20309). As to the kind of experiment: Displacement of [3H]NMS from human cloned muscarinic M3 receptor expressed in CHO cells by scintillation counting. The test is classed as cell-based.
Muscarinic acetylcholine receptor M3, sequence (P20309 whole entry): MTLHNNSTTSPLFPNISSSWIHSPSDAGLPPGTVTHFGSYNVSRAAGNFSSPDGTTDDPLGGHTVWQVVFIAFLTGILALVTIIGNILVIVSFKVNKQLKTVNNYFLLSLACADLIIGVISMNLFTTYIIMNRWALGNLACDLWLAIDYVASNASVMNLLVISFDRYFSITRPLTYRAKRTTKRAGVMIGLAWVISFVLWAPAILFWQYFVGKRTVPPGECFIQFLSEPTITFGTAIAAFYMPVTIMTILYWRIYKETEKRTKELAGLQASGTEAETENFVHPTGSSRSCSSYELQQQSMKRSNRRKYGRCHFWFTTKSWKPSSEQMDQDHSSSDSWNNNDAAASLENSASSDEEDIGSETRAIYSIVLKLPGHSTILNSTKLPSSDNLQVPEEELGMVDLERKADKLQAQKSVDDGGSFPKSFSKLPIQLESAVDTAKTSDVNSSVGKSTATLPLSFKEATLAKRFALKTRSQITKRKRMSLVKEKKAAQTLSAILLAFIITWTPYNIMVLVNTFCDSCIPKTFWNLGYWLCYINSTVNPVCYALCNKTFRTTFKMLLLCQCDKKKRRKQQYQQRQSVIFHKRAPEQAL

Muscarinic acetylcholine receptor M3 (Cavia porcellus), sequence (Q8VH26 1-587): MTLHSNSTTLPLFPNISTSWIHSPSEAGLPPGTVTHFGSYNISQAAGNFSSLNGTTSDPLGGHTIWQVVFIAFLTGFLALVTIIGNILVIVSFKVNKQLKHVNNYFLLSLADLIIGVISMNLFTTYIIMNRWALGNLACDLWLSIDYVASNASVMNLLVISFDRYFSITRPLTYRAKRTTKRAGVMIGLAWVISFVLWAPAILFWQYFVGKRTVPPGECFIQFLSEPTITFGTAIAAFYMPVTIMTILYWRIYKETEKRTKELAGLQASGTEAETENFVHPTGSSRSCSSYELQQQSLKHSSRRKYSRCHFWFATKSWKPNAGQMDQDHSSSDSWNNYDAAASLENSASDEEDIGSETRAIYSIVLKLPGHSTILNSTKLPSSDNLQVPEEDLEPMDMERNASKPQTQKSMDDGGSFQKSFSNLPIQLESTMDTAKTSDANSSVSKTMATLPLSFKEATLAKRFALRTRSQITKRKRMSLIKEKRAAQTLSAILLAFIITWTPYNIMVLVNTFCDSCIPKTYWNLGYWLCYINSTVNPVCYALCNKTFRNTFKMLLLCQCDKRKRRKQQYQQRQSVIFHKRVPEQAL

With `C[N+]1(C)CCCC1c1ccc(C(c2ccccc2)c2ccccc2)o1.[I-]` (mixture of isomers), the pKb in test [1] is given as 7.91.
For `C[N+]1(C)CCCC1c1ccc(C(O)(c2ccccc2)c2ccccc2)o1` (racemic) [listing 1 of 2 here], the pKb in [2] turned out to be 7.6; in test [3], 6.2; in [4], 7.08.
As to `C[N+]1(C)CCCC1c1ccc(C(O)(c2ccccc2)c2ccccc2)o1.[I-]` (mixture of isomers), the pKb in test [1] is 8.46.
Take `C[N+]1(C)CCC[C@@H]1c1ccc([C@@](O)(c2ccccc2)C2CCCCC2)o1`: the values for the pKb in [2], in [3] and in [4] were 6.95, 6.33 and 6.85, respectively. Moreover, the Ki in test [5] is 229 nM; in test [6] it was 372 nM; in [7], 87.1 nM; in [8] it was 47.9 nM; in [9], 155 nM.
As for `C[N+]1(C)CCCC1c1ccc(C(c2ccccc2)C2CCCCC2)o1` (mixture of isomers), the negative logarithm of the Kb (pKb) in test [2] was 7.88; in [3], 5.69; in [4], 6.21. Besides, the Ki in test [5] was 15.5 nM; in [6] it was 19.5 nM; in test [7], 17.4 nM; in test [8], 6.61 nM; in test [9] it was 8.91 nM.
As to `C[N+]1(C)CCC[C@H]1c1ccc([C@](O)(c2ccccc2)C2CCCCC2)o1`, the pKb in test [2] turned out to be 7.95; in test [3], 6.16; in test [4] it was 7.32. The Ki was 12 nM in test [5]; 33.1 nM in test [6]; 20 nM in test [7]; 9.12 nM in [8]; 9.33 nM in test [9].
`C[N+]1(C)CCCC1c1ccc(C(O)(c2ccccc2)C2CCCCC2)o1` (mixture of isomers): the pKb in test [2] is 8.35; in [3], 5.9; in [4] it was 7.88. The inhibition constant (Ki) in test [5] is 11.5 nM; in test [6], 15.5 nM; in test [7], 10.2 nM; in test [8], 2.09 nM; in test [9], 7.24 nM.
As to `CN1CCCC1c1ccc(C(O)(c2ccccc2)C2CCCCC2)o1` (mixture of isomers), the pKb was 7.8 in test [2], below 5 in test [3] and 6.98 in [4]. Besides, the Ki in [5] is 7.08 nM; in test [6], 14.1 nM; in [7] it was 6.76 nM; in test [8] it was 1.23 nM; in test [9], 7.76 nM.
On to `CN1CCCC1c1ccc(C(c2ccccc2)C2CCCCC2)o1` (mixture of isomers), for which the pKb in [2] is 7.05; in test [3], below 5; in test [4], 5.36. The Ki in [5] is 55 nM; in test [6] it was 77.6 nM; in [7], 141 nM; in test [8], 13.5 nM; in test [9] it was 33.9 nM.
Turning to `CN1CCC[C@H]1c1ccc([C@](O)(c2ccccc2)C2CCCCC2)o1`, the pKb was determined as 7.66 in [2], 5.84 in [3] and 6.65 in test [4]. In addition, the inhibition constant Ki is 27.5 nM in test [5]; 55 nM in test [6]; 60.3 nM in test [7]; 22.9 nM in test [8]; 23.4 nM in test [9].
Take `C[N+]1(C)CCCC1c1ccc(C(O)(c2ccccc2)c2ccccc2)o1` (racemic) [listing 2 of 2 here]: the Ki in test [5] was 37.2 nM; in test [6], 64.6 nM; in [7] it was 31.6 nM; in test [8], 23.4 nM; in test [9], 36.3 nM.
With `C[N+]1(C)CCCC1c1ccc(C(c2ccccc2)c2ccccc2)o1` (racemic) [listing 1 of 2 here], the pKb in test [2] was 7.59; in test [3], below 5; in test [4] it was 7.09.
`C[N+]1(C)CCCC1c1ccc(C(c2ccccc2)c2ccccc2)o1` (racemic) [listing 2 of 2 here]: the Ki was 31.6 nM in [5]; 38 nM in test [6]; 13.5 nM in test [7]; 11.5 nM in [8]; 23.4 nM in [9].
For `CN1CCC[C@H]1c1ccc([C@@](O)(c2ccccc2)C2CCCCC2)o1`, the pKb in test [2] was 6.41; in test [3], below 5; in test [4], 5.95. The Ki is 1550 nM in [5]; 3090 nM in test [6]; 3240 nM in [7]; 1230 nM in test [8]; 1660 nM in test [9].
Turning to `CN1CCC[C@@H]1c1ccc([C@@](O)(c2ccccc2)C2CCCCC2)o1`, the pKb in test [2] is 6.77; in test [3] it was below 5; in [4], 6.23. The Ki in test [5] was 468 nM; in test [6], 550 nM; in test [7], 363 nM; in [8], 191 nM; in test [9] it was 324 nM.
For the compound `C[N+]1(C)CCC[C@H]1c1ccc([C@@](O)(c2ccccc2)C2CCCCC2)o1`, the pKb in [2] is 6.32; in [3], below 5; in test [4], 5.92. For the same compound, the Ki in [5] was 871 nM; in test [6] it was 2340 nM; in test [7] it was 759 nM; in [8], 331 nM; in test [9], 513 nM.

What is called pKb is the Kb on a negative log10 scale, so that one unit is a factor of ten. By Ki is commonly meant a measure of affinity in units of concentration, obtained from inhibition or displacement. A low value points to tighter binding.

Source of the values: ChEMBL document CHEMBL1156772, “Synthesis, affinity profile and functional activity of potent chiral muscarinic antagonists with a pyrrolidinylfuran structure” (J Med Chem, 2010).
